TRPC4 agonist – activators of mouse TRPC4 channel; Q9QUQ5; HEK293 TRPC4beta/mu-opioid, Fluo4 calcium fluorescence; hits give high values; B-score at 10 µM; 310,000 compounds, 0.49% hits; AID 2237;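 active = B-score above 5 SD of library B-scores, and initial fluorescence ratio not above library mean plus 5 SD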;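 also: positive B-score marks a calcium rise read as TRPC4 activation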
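System – HEK293 cells stably co-expressing mouse TRPC4beta and mu-opioid receptor · Signal – Fluo4 calcium-sensitive dye fluorescence, kinetic, 1 Hz baseline · Benchmarks – buffer (low) and maximal DAMGO (high) · Read-out – B score of integrated fluorescence ratio per well · Incubation – dye loading 45 min room temperature, 110 s kinetic read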
TRPC6 activator – activators of mouse TRPC6 channel. 310,000 compounds, 0.13% hits. B-score at 10 µM. HEK293-TRPC6 membrane potential dye fluorescence; hits give high values;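 active = B-score of the integrated fluorescence ratio above library mean plus 3 SD, and starting fluorescence ratio within library mean plus 5 SD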;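 also: higher score means more depolarization so channel activation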
Target sequence (Q61143 whole entry, looked up): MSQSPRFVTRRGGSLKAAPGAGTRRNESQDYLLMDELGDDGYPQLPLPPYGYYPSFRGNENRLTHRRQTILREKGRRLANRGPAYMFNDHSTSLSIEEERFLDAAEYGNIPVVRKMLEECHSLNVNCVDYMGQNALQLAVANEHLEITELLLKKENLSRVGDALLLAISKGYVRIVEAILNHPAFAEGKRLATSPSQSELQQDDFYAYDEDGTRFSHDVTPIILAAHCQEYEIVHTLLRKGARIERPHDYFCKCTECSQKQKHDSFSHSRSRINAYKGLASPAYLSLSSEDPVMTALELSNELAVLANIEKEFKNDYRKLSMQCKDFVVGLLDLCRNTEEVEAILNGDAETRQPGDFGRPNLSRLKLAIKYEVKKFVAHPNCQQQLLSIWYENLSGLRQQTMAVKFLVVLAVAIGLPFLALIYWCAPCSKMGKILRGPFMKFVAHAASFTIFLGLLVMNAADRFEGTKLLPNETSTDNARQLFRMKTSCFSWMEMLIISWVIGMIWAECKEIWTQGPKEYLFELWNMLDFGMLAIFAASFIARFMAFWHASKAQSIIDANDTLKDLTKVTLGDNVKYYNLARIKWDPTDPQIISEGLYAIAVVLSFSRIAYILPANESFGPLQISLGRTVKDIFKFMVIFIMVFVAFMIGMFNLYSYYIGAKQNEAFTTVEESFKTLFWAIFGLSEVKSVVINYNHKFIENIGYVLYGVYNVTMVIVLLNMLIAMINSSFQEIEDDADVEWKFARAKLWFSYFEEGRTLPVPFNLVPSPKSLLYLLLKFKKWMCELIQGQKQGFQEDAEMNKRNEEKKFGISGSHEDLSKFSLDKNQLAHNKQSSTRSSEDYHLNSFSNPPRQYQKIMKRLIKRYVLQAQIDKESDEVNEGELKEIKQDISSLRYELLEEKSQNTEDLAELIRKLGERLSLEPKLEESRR
TRPC4 potent – allosteric potentiators of mouse TRPC4 channel | 310,000 compounds, 0.42% hits | HEK293 TRPC4beta/mu-opioid, DAMGO EC20, Fluo-4 Ca2+ flux; hits give high values | B-score at 10 µM | AID 2227;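 active = B-score of calcium response area above 5 SD of library B-scores, with initial fluorescence ratio within 5 SD of library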;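 also: B-score of integrated fluorescence ratio over time as area under calcium response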
TRPC4 block – TRPC4 (mouse) channel inhibition | Q9QUQ5 | HEK293 TRPC4beta/mu-opioid, DAMGO-evoked Fluo4 calcium flux; hits give low values | B-score at 10 µM | 300,000 compounds, 0.39% hits | AID 2247;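 active = B-score over 3 SD under the library average, no early fluorescence shift, positive overall ratio signal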
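Material: HEK293 cells with stable TRPC4beta plus mu-opioid receptor expression; probe or stimulus: DAMGO in two steps, submaximal then maximal; technique: Fluo4 calcium fluorescence by kinetic imaging, 5 s 1 Hz baseline; measure: integrated fluorescence ratio relative to baseline, converted to per-well B score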
TRPC6 inh – inhibitors of mouse TRPC6 channel; B-score at 10 µM; HEK293-TRPC6, membrane potential dye, ACh-evoked depolarization; hits give low values; 310,000 compounds, 1.1% hits; Q61143; AID 2553;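 active = B-score under library mean minus 3 SD, initial fluorescence not abnormally high, positive integrated signal ratio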;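 also: B-score derived from integrated fluorescence ratio over the kinetic read; more negative B-score means stronger inhibition of depolarization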
TRPC4 spec 2 – second check of whether TRPC6 inhibitors also affect mouse TRPC4 | shares compounds with TRPC6 inh | HEK293 TRPC4/MOR, membrane potential dye fluorescence; channel activated by saturating DAMGO dose | inhibition, % at 10 µM | 920 compounds, 42% hits | AID 2776;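 active = compounds whose fluorescence signal differed from control wells by over 3 SD, either direction, in both duplicate plates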
TRPC4 spec – tests whether TRPC6 inhibitors also affect mouse TRPC4. shares compounds with TRPC6 inh. activity change, negative = inhibition, % at 10 µM. 920 compounds, 61% hits. AID 2777. HEK293 TRPC4/mu-opioid, membrane potential fluorescence;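 active = rise or fall in signal beyond 3 SD of buffer-only wells in both replicate plates, either sign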;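 also: integrated kinetic ratio of fluorescence range over baseline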
HEK293 MPD ctr 2-1 – second counter-screen for TRPC6 inhibitors: parental HEK293 cells | shares compounds with TRPC6 inh | parental HEK293 membrane potential dye fluorescence; maximal acetylcholine challenge after compound addition | signal change vs control, % at 10 µM | 920 compounds, 31% hits | AID 2779;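 active = membrane potential signal moving either way by over 3 SD of the maximum-effect control, in both duplicate plates, meaning non-specific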
HEK293 MPD ctr-1 – parental HEK293 nonspecific activity of TRPC6 inhibitors | shares compounds with TRPC6 inh | parental HEK293 membrane potential dye fluorescence | membrane potential signal change, % at 10 µM | 920 compounds, 60% hits | AID 2780;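 active = membrane potential signal shifting up or down by more than 3 SD of buffer-only wells, on both duplicate plates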
HEK293 MPD ctr-2 – counter-screen for TRPC6 modulators: effect in parental HEK293 cells. membrane potential signal change, % at 10 µM. membrane potential dye fluorescence. 2,400 compounds, 51% hits. shares compounds with TRPC6 inh;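 active = membrane potential signal moves up or down beyond 5 SD from buffer-only wells, on both duplicate plates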
HEK293 MPD ctr 2-2 – second counter-screen for TRPC6 modulators: effect in parental HEK293 cells; 2,400 compounds, 14% hits; membrane potential dye fluorescence; after compound, maximal acetylcholine stimulation; shares compounds with TRPC6 inh; inhibition, % at 10 µM;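 active = membrane potential signal drops by more than 5 SD from the mean control signal, in both duplicate plates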;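 also: plate controls were acetylcholine ECmax control wells for no effect and buffer only wells for full effect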
TRPC4/MOR mod – mouse TRPC4 off-target activity of TRPC6 modulators; percent change from control (negative = decrease, positive = increase), % at 10 µM; HEK293 TRPC4/mu-opioid, membrane potential fluorescence; shares compounds with TRPC6 inh; 2,400 compounds, 69% hits;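 active = membrane potential signal moved up or down beyond 5 SD of buffer control wells, in both duplicate plates, actives on both sides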;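 also: plate controls were assay buffer wells for no effect and DAMGO maximal-effect wells for full effect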
TRPC4/MOR inh 2 – second selectivity test of TRPC6 modulators against mouse TRPC4; shares compounds with TRPC6 inh; HEK293 TRPC4/mu-opioid, membrane potential dye fluorescence; stimulated with maximal-effect DAMGO; inhibition, % at 10 µM; 2,400 compounds, 55% hits; AID 488928;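 active = drop in membrane potential signal beyond 5 SD of the control wells in both duplicate plates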;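 also: TRPC4 counter screen for TRPC6 hits run under conditions tuned for TRPC6 not TRPC4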
TRPC6 inh conf – mouse TRPC6 inhibitor confirmation | shares compounds with TRPC6 inh | HEK293-TRPC6, membrane potential dye, ACh-evoked depolarization | inhibition, % at 10 µM | 3,300 compounds, 43% hits | AID 488960;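 active = fluorescence ratio falls more than 5 SD below the full-stimulation control mean, in both duplicate runs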;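 also: integrated fluorescence ratio of peak minus minimum over baseline after agonist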
TRPC6 act conf – mouse TRPC6 activator confirmation. shares compounds with TRPC6 inh. HEK293-TRPC6 membrane potential dye fluorescence, FDSS. activation, % at 10 µM. 2,800 compounds, 11% hits. AID 488961;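 active = ratio signal rise beyond 5 SD above unstimulated control wells' mean, seen in both duplicate runs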;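 also: plate controls were buffer EC0 wells for no effect and acetylcholine ECmax response for full effect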
* = called active by the depositor; i = inactive; . = no result given. Compounds with a hit are over-represented: about 2.3% of the library has one in this group of screens.

SMILES | TRPC4 agonist | TRPC6 activator | TRPC4 potent | TRPC4 block | TRPC6 inh | HEK293 MPD ctr-2 | HEK293 MPD ctr 2-2 | TRPC4/MOR mod | TRPC4/MOR inh 2 | TRPC6 inh conf | TRPC6 act conf | others
CCOC(=O)N1CCN(C(=O)c2cccc(NS(=O)(=O)c3ccc(F)c(F)c3)c2)CC1 | i | i | i | i | i | . | . | . | . | . | .
OCC1CCCCN1CCNCc1cn[nH]c1-c1cccc2ccccc12 (stereo not drawn) | i | i | i | i | i | . | . | . | . | . | .
Cc1oc(-c2ccc(Cl)cc2)nc1CN1CCC(C(=O)N2CCc3ccccc3C2)CC1 | i | 14* | 15* | i | i | 202%* | i | 32%* | 62%* | i | 80%*
CC(=O)c1cccc(Nc2nc3ccccc3n3cnnc23)c1 | i | i | i | i | i | . | . | . | . | . | .
CN(C)CCn1c(C(=O)Nc2ccccc2)cc2ccccc21 | i | i | i | i | -7.8* | . | . | . | . | i | i | TRPC4 spec 2=48%*;TRPC4 spec=-17%*;HEK293 MPD ctr 2-1=i;HEK293 MPD ctr-1=-235%*
CN1CCCN(S(=O)(=O)c2cccc(Cl)c2Cl)CC1 | i | i | i | i | i | . | . | . | . | . | .
Cc1ccnc(SCCn2c(N3CCN(Cc4ccccc4)CC3)nc3c2c(=O)[nH]c(=O)n3C)n1 | i | i | i | i | -10* | -340%* | 71%* | -61%* | 57%* | 59%* | i
Nc1nonc1C(=O)NCCN=Cc1cc(Cc2ccccc2)cc(Br)c1O | i | i | i | i | i | . | . | . | . | . | .
Cc1cc(Nc2cccc(F)c2)n2c(n1)nc1ccccc12 | i | i | i | i | i | . | . | . | . | . | .
COc1cccc2cc(C(=O)NCCc3ccccc3)oc12 | i | i | i | i | -6.2* | 90%* | i | 16%* | i | i | .
COc1ccc(N(Cc2ccccc2)S(=O)(=O)c2cc(C(=O)O)ccc2Cl)cc1 | i | 25* | i | i | i | 190%* | i | 42%* | i | i | 148%*
COCc1c(C#N)c(NCCc2ccc(F)cc2)nc(C)c1[N+](=O)[O-] | i | i | i | i | -8* | . | . | . | . | i | i | TRPC4 spec 2=i;TRPC4 spec=i;HEK293 MPD ctr 2-1=i;HEK293 MPD ctr-1=i
COc1ccc(Cl)c2sc(N(CCN(C)C)C(=O)c3ccc4c(c3)OCCO4)nc12 | i | i | 46* | i | -9.6* | -122%* | 90%* | -40%* | 90%* | 72%* | i
CC1CC(C)(C)N(C(=O)CN2C(=O)c3ccccc3C2=O)c2ccccc21 (stereo not drawn) | 158* | i | i | -7* | -5.1* | 183%* | i | 42%* | i | i | .
C/C(=N\NC(=O)c1c[nH]c2ccccc12)c1ccccn1 | i | i | i | i | i | . | . | . | . | . | .
CCOCCCn1c(=N)c(C(=O)NCc2ccc3c(c2)OCO3)cc2c(=O)n3cccc(C)c3nc21 | i | i | i | i | -5.1* | i | i | -12%* | 36%* | i | i
CSc1cccc(NC(=S)N(CCCN2CCCC(C)C2)Cc2cccs2)c1 (stereo not drawn) | i | i | i | i | -8.1* | . | . | . | . | 56%* | i | TRPC4 spec 2=48%*;TRPC4 spec=2.2%*;HEK293 MPD ctr 2-1=i;HEK293 MPD ctr-1=3.1%*
CC1=NN(C(=O)CSCc2ccccc2)C(O)(c2ccc(Cl)cc2)C1 (stereo not drawn) | i | i | i | i | i | . | . | . | . | . | .
O=C1c2cccc3c(Nc4ccccc4Cl)c([N+](=O)[O-])cc(c23)C(=O)N1CCO | i | i | i | i | -10* | -100%* | i | -26%* | 81%* | 47%* | i
CCOc1ccc(Nc2nc(NCC3CCCO3)c3ccccc3n2)cc1 (stereo not drawn) | i | i | i | -5* | -9.6* | . | . | . | . | i | i | TRPC4 spec 2=56%*;TRPC4 spec=-17%*;HEK293 MPD ctr 2-1=i;HEK293 MPD ctr-1=-150%*
O=C(CCN1CCN(C/C=C/c2ccccc2)CC1)Nc1ccc(Cl)cc1 | i | i | i | i | i | . | . | . | . | . | .
COc1cccc(OCc2cc(C(=O)N(Cc3ccccc3)CC3CC3)no2)c1 | i | i | i | i | -5.2* | 131%* | i | 26%* | i | i | .
Cn1c(NCc2ccc(Cl)cc2)nc2ccccc21 | i | i | i | i | i | . | . | . | . | . | .
COc1ccccc1CN1C[C@@H]2C[C@@H](c3cccc(C)c3)N3CCC[C@@]23C1=O | i | i | i | i | i | . | . | . | . | . | .
O=C(N/N=C/c1cccs1)C1COc2ccccc2O1 (stereo not drawn) | i | i | i | i | i | . | . | . | . | . | .
COc1ccc(/C(CC2OC(=O)c3ccccc32)=N\NC(N)=O)cc1 (stereo not drawn) | i | i | i | i | i | . | . | . | . | . | .
CCCn1c(N2CCN(C(=O)Nc3ccccc3)CC2)nc2ccccc21 | i | i | i | i | i | . | . | . | . | . | .
COc1ccc(N2C(=O)CSC23C(=O)N2CCCc4cccc3c42)cc1 (stereo not drawn) | i | i | i | i | -14* | . | . | . | . | 81%* | i | TRPC4 spec 2=i;TRPC4 spec=i;HEK293 MPD ctr 2-1=-29%*;HEK293 MPD ctr-1=i

Compound activity: PubChem BioAssay, Johns Hopkins Ion Channel Center
